Among all 360,000 compounds or so, about 5,400 (1.5%) were called active.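 The calls were made as follows: active = inhibition above a per-plate cutoff, the mean inhibition of test compounds on that plate plus 3 SD (cut at about 49% in these data); inactive = the rest.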 For the sample, actives were picked, then their nearest neighbours and some compounds at random.
The compounds below were run against Trace amine-associated receptor 1 (Homo sapiens) (UniProt Q96RJ0) (assay: blockers of beta-PEA-driven TAAR1 calcium signal – Fluo-8 calcium fluorescence, CHO RD-HGA16 cells, primary screen (AID 624466;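 also: 0% = DMSO plus EC80 beta-PEA response and 100% = DMSO alone without agonist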)). Conditions: CHO RD-HGA16 TAAR1, Fluo-8 calcium fluorescence, antagonist; at 3 µM; hits give high values.
Sequence of Trace amine-associated receptor 1 (Homo sapiens) (Q96RJ0 whole entry, looked up, the tested form may be a part): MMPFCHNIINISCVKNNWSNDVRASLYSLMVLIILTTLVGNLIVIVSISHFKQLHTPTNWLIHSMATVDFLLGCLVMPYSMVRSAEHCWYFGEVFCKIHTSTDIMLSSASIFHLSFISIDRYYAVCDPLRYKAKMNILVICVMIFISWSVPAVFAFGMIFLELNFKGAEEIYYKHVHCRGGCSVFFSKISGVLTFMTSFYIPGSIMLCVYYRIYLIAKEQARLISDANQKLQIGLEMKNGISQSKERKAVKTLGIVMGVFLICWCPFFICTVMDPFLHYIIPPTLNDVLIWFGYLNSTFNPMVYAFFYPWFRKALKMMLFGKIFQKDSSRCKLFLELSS
Outline: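 Test system – hTAAR1-expressing CHO RD-HGA16 cells, Gα16-coupled · Also added – β-PEA at EC80 concentration, post-compound challenge · Compound – 3 µM, single point · Incubation – dye loading 75 min at 37 °C, then 30 min room temperature · Measured by – Fluo-8 intracellular calcium dye fluorescence, real-time kinetic reads · Benchmarks – vehicle and agonist controls · Replicates – singlicate, one well per test compound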

| SMILES | inhibition |
| --- | --- |
| CCn1ccnc1CN(C)C(=O)c1ccc2nc(Cc3ccc(OC)cc3)oc2c1 | 9.63% (inactive) |
| COc1ccc(Nc2ncc(F)c(N3CCOCC3)n2)cc1 | 7.62% (inactive) |
| CCCc1c(-c2ccccc2F)ncn1Cc1ccccc1OC | -7.18% (inactive) |
| CN1CCN(C(=O)c2ccc(NS(=O)(=O)c3ccccc3)cc2)CC1 | -8.92% (inactive) |
| COC(=O)[C@@]12C[C@@H](CC(=O)NCCCCc3ccccc3)C(=O)N(Cc3ccccc3)C1=CCC(C)(C)C2 | 1.67% (inactive) |
| O=C(Cc1ccc(Cl)cc1)NC(=S)Nc1ccccc1O | 104% (active) |
| CCN(CC(=O)NCc1ccco1)S(=O)(=O)c1ccc(F)cc1 | -11.9% (inactive) |
| O=C(N/N=C/c1ccccn1)c1cccc(NC(=O)c2ccc(Cl)cc2)c1 | 56.6% (active) |
| COc1ccccc1CNC(=O)c1ccc(CS(=O)(=O)c2ccccc2)o1 | 26.5% (inactive) |
| COc1ccc(NS(=O)(=O)c2ccc(N3CCOCC3)c(NC(=O)/C=C/C(=O)O)c2)cc1 | -2.93% (inactive) |
| O=C(NN=Cc1ccco1)C(=O)Nc1ccc(Cl)c([N+](=O)[O-])c1 | 8.28% (inactive) |
| CC(NC(=O)c1ccccc1SCC(=O)N1CCCC1)c1ccccc1 (configuration not stated) | -4.95% (inactive) |
| CSc1ccc(C#N)cc1NC(=O)c1cccc(Cl)c1 | -1.36% (inactive) |
| CCN(CC(=O)Nc1ccc(NC(C)=O)cc1)C(=O)CSC(=S)N1CCCC1 | 14.2% (inactive) |
| COCCn1c(=NC(=O)c2ccccc2[N+](=O)[O-])sc2cc(S(C)(=O)=O)ccc21 | -0.74% (inactive) |
| O=C(C1=C[C@H](c2coc3ccccc3c2=O)C[C@H](OCc2ccc(CO)cc2)O1)N1CCOCC1 | 17.7% (inactive) |
| O=C(c1ccccc1)c1ccc(OC(=O)N2CCCC2)cc1 | 0.6% (inactive) |
| NC(=O)C1CCN(C(=O)c2ccc3c(=O)n(Cc4cccc(Br)c4)c(=S)[nH]c3c2)CC1 | -0.46% (inactive) |
| COc1cccc(CC2(CO)CCN(Cc3cnc(-c4cccc(C)c4)nc3)CC2)c1 | 5.01% (inactive) |
| O=C(CN1C(=O)c2cccnc2Oc2ccc(Cl)cc21)NCCc1ccccc1 | 12.2% (inactive) |
| C[C@@H]1CN([C@H](C)CO)S(=O)(=O)c2ccc(C#C[C@@H](C)O)cc2O[C@@H]1CN(C)Cc1ccc(-c2ccccc2)cc1 | -12.7% (inactive) |

| SMILES | inhibition |
| --- | --- |
| CCOC(=O)N(Cc1ccccc1)C1CC1 | 2.44% (inactive) |
| O=C(COC(=O)c1ncc(Cl)c(Cl)c1Cl)NC1CCS(=O)(=O)C1 (configuration not stated) | -31.4% (inactive) |
| Oc1ccc(/C=N/Nc2nc(-c3ccccc3F)nc3ccccc23)c(O)c1 | 82.1% (active) |
| O=C(c1ccc2ccccc2n1)N1CCN(c2ccccc2Cl)CC1 | 20.4% (inactive) |
| CC(C)CNc1cccc2c1S(=O)(=O)N[C@H](C)CO2 | 9.62% (inactive) |
| Cc1onc(-c2ccccc2Cl)c1C(=O)OCc1nnc(-c2ccccc2)o1 | 14.8% (inactive) |
| CCOC(=O)C1C(c2ccc(O)cc2)NC(=O)NC1(O)C(F)(F)F (configuration not stated) | -14.2% (inactive) |
| Cc1cccn2cc(-c3cccc(S(=O)(=O)N4CCCCC4)c3)nc12 | -29.1% (inactive) |
| COc1cc(OC)cc(C(=O)OCC(=O)Nc2sccc2C(N)=O)c1 | 63% (active) |
| CC(C)c1cccc(-c2csc(C(O)c3ccccc3)n2)c1 (configuration not stated) | 17.5% (inactive) |
| CCCCCc1c(Cc2ccccc2)ncn1CCc1ccccc1OC | 66.2% (active) |
| CC(C)Nc1nnc(SC(C)C(=O)N(C)C2CCCCC2)s1 (configuration not stated) | -5.6% (inactive) |
| Cc1cc(Cl)c(S(=O)(=O)NCc2cccnc2)cc1OCC(N)=O | -0.54% (inactive) |
| COc1ccc2nc3n(c(=O)c2c1)-c1ccc(Cl)cc1C(=O)NC3Cc1ccccc1 (configuration not stated) | 25.3% (inactive) |
| COC(=O)Cc1nnn2c1[C@H](C)[C@H](c1ccccc1Br)OCC2 | 73.5% (active) |
| COC(=O)[C@H]1Cc2cnoc2C[C@]1(C)C(=O)O | -4.37% (inactive) |
| CC(=O)N1CCCc2cc(S(=O)(=O)N3CCCC(C(=O)N4CCN(c5cccc(Cl)c5)CC4)C3)ccc21 (configuration not stated) | 83.6% (active) |
| Cc1cccc(C(=O)Nc2ccc(C(=O)/C=C/c3cccs3)cc2)c1 | 59.9% (active) |
| CC[C@@H]1CC2=C(C(=O)OC(C)(C)O2)[C@@H](CC)O1 | 7.78% (inactive) |
| Cc1c(C(=O)NCc2ccc(C#N)cc2)sc(=O)n1Cc1ccc(C(=O)N(C)C)cc1 | 0.09% (inactive) |
| COc1ccc(NC(=O)C2=C(C)NC(=O)NC2c2ccccc2[N+](=O)[O-])cc1 (configuration not stated) | 1.55% (inactive) |

Reference: PubChem BioAssay AID624466 (The Scripps Research Institute Molecular Screening Center, 2012)
